What follows are molecules tested against T1, Amine oxidase [flavin-containing] A (Mus musculus, UniProt Q64133) (assay: Inhibition at monoamine oxidase in mouse brain).
T1 sequence (Q64133 whole entry): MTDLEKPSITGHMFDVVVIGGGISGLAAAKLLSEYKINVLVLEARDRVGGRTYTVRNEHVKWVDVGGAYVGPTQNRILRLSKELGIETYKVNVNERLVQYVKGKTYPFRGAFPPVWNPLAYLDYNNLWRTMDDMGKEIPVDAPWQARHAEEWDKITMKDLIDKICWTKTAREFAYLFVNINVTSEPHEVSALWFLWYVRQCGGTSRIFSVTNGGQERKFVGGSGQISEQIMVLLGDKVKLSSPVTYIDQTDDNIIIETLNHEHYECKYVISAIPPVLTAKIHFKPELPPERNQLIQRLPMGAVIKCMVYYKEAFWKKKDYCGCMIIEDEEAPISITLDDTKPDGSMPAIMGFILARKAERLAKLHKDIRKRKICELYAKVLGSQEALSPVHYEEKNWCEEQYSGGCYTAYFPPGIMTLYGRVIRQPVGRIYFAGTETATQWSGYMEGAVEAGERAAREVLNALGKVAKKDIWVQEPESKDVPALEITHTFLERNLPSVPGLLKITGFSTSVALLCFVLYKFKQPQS
Format: tissue-based
Summary of the method: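 Enzyme source: mouse brain mitochondrial fraction. Substrate kynuramine, with MAO converting it to 4-hydroxyquinoline. That product is read fluorometrically at excitation 315 nm and emission 380 nm. Compounds go in as DMSO solutions, with DMSO kept below 3%. Iproniazid serves as the positive control. Result reported as IC50.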

Row | IC50 | SMILES
1 | 89.7 µM | CC(C)=CCc1c(O)cc2c(c1O)C(=O)C[C@@H](c1cc3c(cc1O)OC(C)(C)C=C3)O2 [CUDRAFLAVANONE A]
2 | > 150 µM | CC(C)=CC1Oc2cc(O)ccc2-c2oc3cc4c(c(O)c3c(=O)c21)C=CC(C)(C)O4 (stereo unspecified) [CUDRAFLAVONE A]
3 | 80 µM | CC(C)=CCc1c(-c2ccc(O)cc2O)oc2cc3c(c(O)c2c1=O)C=CC(C)(C)O3 [CUDRAFLAVONE B]
4 | 88.3 µM | C=CC(C)(C)c1c(O)cc(O)c2c(=O)c3c(CC=C(C)C)c(O)c(O)cc3oc12 [CUDRATRICUSXANTHONE A]
5 | > 150 µM | CC(C)=CCc1c(O)c(O)cc2oc3c4c(cc(O)c3c(=O)c12)OC(C)C4(C)C (stereo unspecified) [CUDRATRICUSXANTHONE J]
6 | > 150 µM | COc1c(CC=C(C)C)c(O)c2c(=O)c3cc(O)c(O)cc3oc2c1CC=C(C)C [CUDRATRICUSXANTHONE K]
7 | > 150 µM | C=CC(C)(C)c1c(O)cc(O)c2c(=O)c3cc(O)c(O)cc3oc12 [CUDRATRICUSXANTHONE L]
8 | > 150 µM | C=CC(C)(C)c1c(O)cc(O)c2c(=O)c3c(CCC(C)(C)O)c(O)c(O)cc3oc12 [CUDRATRICUSXANTHONE M]
9 | > 150 µM | C=CC(C)(C)c1c(O)cc(O)c2c(=O)c3c(CC=C(C)C)c(OC)c(O)cc3oc12 [CUDRAXANTHONE C]
10 | > 150 µM | C=CC(C)(C)c1c(O)cc2oc3c(CC=C(C)C)c(O)c(O)cc3c(=O)c2c1O [CUDRAXANTHONE L]
11 | > 150 µM | C=CC(C)(C)c1c(O)cc2oc3c4c(c(O)cc3c(=O)c2c1O)OC(C)(C)C=C4 [ISOCUDRAXANTHONE K]

Source: ChEMBL document CHEMBL1146238, “Prenylated xanthones from the root bark of Cudrania tricuspidata” (J Nat Prod, 2007)
